According to ChEMBL document CHEMBL3774339, “Exploring Selective Inhibition of the First Bromodomain of the Human Bromodomain and Extra-terminal Domain (BET) Proteins” (J Med Chem, 2016):
Each block holds one compound with its values, some of them ahead of it.

Tests used:
[1] = target: Bromodomain testis-specific protein (Homo sapiens, UniProt Q58F21); assay: Inhibition of GST-tagged human BRDT bromodomain1 using H4KAc 5/8/12/16 peptide as substrate incubated overnight by HTRF assay
[2] = target: T1, ATPase family AAA domain-containing protein 2 (Homo sapiens, UniProt Q6PL18); assay: Inhibition of GST-tagged human ATAD2 using H4KAc 5/8/12/16 peptide as substrate incubated overnight by HTRF assay
T1 sequence (Q6PL18 whole entry): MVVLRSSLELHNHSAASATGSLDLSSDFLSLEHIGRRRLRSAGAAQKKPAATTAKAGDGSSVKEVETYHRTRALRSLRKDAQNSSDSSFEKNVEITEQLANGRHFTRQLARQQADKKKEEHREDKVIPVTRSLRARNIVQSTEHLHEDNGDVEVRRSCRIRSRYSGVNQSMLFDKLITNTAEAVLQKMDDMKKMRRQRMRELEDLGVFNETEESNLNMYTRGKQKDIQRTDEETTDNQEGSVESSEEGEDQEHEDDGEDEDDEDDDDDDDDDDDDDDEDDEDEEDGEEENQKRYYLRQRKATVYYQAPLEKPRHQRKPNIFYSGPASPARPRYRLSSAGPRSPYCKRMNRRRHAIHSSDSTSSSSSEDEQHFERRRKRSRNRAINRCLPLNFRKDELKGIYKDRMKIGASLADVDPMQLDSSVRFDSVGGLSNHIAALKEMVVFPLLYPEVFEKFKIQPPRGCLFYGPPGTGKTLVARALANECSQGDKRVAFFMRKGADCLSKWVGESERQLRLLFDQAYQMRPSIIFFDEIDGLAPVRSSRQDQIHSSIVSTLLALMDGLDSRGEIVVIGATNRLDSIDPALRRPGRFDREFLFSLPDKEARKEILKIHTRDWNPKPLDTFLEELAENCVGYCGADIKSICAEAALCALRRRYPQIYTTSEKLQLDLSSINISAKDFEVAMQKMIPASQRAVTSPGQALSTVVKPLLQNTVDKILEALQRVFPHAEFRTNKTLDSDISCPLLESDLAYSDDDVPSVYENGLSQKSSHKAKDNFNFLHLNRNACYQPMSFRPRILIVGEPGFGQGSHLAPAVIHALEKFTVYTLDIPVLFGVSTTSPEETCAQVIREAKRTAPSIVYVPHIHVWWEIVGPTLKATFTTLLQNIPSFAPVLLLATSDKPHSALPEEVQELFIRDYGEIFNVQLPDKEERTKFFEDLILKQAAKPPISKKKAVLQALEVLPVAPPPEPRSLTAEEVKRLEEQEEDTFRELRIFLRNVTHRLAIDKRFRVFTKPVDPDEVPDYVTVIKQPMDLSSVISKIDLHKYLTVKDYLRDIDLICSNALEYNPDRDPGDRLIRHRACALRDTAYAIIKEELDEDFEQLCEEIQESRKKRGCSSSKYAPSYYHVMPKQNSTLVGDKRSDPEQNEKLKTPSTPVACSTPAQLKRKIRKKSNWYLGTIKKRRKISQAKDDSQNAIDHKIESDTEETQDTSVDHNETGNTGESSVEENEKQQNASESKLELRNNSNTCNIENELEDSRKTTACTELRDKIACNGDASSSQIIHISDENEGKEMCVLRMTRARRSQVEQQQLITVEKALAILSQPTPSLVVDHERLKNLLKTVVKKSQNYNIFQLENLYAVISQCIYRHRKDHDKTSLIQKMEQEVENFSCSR

[3] = species on record: Homo sapiens; assay: Selectivity ratio of IC50 for GST-tagged human BRD3 bromodomain1 to IC50 for GST-tagged human BRD4 bromodomain1
[4] = test system: Jurkat; assay: Antiproliferative activity against human Jurkat cells after 72 hrs by Cell Titer-Glo luminescence assay; assay type: functional, cell-based
Summary of the method: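 Jurkat cell viability read across a range of compound concentrations after 72 h incubation at 37 °C. EC50 taken from the dose–response.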

[5] = test system: Jurkat; assay: Downregulation of c-Myc in human Jurkat cells assessed as expression level at 1 uM after 24 hrs by Western blot analysis; assay type: functional
Summary of the method: (§1)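 Jurkat cells exposed to different compound concentrations in 0.5% DMSO for 24 h. c-Myc detected on blots loaded with 50 μg protein.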

[6] = test system: Jurkat; assay: Downregulation of c-Myc in human Jurkat cells assessed as expression level at 10 uM after 24 hrs by Western blot analysis; assay type: functional; summary of the method: as §1
[7] = test system: Jurkat; assay: Downregulation of c-Myc in human Jurkat cells assessed as expression level at 50 uM after 24 hrs by Western blot analysis; assay type: functional; summary of the method: as §1
[8] = test system: Jurkat; assay: Downregulation of c-Myc in human Jurkat cells assessed as expression level after 24 hrs by Western blot analysis; assay type: functional, cell-based; summary of the method: as §1
[9] = species on record: Homo sapiens; assay: Selectivity ratio of IC50 for GST-tagged human BRD2 bromodomain1 to IC50 for GST-tagged human BRD4 bromodomain1
[10] = species on record: Homo sapiens; assay: Selectivity ratio of IC50 for GST-tagged human BRDT bromodomain1 to IC50 for GST-tagged human BRD4 bromodomain1
[11] = target: Bromodomain-containing protein 4 (Homo sapiens, UniProt O60885); assay: Inhibition of GST-tagged human BRD4 bromodomain1 using H4KAc 5/8/12/16 peptide as substrate incubated overnight by HTRF assay
[12] = target: Bromodomain-containing protein 3 (Homo sapiens, UniProt Q15059); assay: Inhibition of human BRD3 bromodomain2 using H4KAc 5/8/12/16 peptide as substrate incubated overnight by HTRF assay
Chain of Bromodomain-containing protein 3 (Q15059 whole entry): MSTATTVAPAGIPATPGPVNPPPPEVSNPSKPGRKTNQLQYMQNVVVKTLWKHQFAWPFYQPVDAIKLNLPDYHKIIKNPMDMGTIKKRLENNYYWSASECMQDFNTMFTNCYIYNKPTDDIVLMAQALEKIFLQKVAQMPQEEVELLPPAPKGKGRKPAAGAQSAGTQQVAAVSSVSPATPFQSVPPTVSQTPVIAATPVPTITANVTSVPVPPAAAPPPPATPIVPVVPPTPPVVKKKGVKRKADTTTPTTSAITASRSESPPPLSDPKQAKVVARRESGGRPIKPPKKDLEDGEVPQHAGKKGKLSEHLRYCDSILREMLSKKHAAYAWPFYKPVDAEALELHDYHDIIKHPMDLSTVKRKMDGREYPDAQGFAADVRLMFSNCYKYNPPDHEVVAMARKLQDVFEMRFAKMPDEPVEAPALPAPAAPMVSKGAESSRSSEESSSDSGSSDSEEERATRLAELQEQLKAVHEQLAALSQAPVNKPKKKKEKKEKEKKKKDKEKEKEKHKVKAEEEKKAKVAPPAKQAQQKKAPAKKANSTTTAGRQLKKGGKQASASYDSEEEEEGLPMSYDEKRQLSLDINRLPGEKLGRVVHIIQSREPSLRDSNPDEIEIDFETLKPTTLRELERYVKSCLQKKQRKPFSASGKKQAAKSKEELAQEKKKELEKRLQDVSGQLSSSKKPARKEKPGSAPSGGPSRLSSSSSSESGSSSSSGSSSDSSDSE

IC50 [1]: > 100 µM
IC50 [2]: > 100 µM
Ratio IC50 [3]: > 10
EC50 [4]: 27 µM
Ratio IC50 [9]: > 10
Ratio IC50 [10]: > 10
SMILES: CCCCc1c(C)nc2nc(SCc3nc4c(c(=O)[nH]c(=O)n4CCCC)n3CC)nn2c1C
Activity [4]: Dose-dependent effect
Activity [5]: 62%
Activity [6]: 98%
Activity [7]: 3%
Activity [8]: Dose-dependent effect

IC50 [11]: > 50 µM
SMILES: CCCCn1c(=O)[nH]c(=O)c2c1nc(CSc1n[nH]c(N)n1)n2CC

IC50 [12]: 1.8 µM
SMILES: CCn1cnc2c1c(=O)[nH]c(=O)n2Cc1ccc(Cl)cc1

IC50 [1]: > 100 µM
SMILES: CCn1c(CSc2n[nH]c(N)n2)nc2c1c(=O)[nH]c(=O)n2Cc1ccc(Cl)cc1
